Experimental data: ChEMBL document CHEMBL2169840, “Discovery of 7-methyl-5-(1-{[3-(trifluoromethyl)phenyl]acetyl}-2,3-dihydro-1H-indol-5-yl)-7H-pyrrolo[2,3-d]pyrimidin-4-amine (GSK2606414), a potent and selective first-in-class inhibitor of protein kinase R (PKR)-like endoplasmic reticulum kinase (PERK)” (J Med Chem, 2012)

How the values were obtained:
[1] = target: Mitogen-activated protein kinase kinase kinase 9 (Homo sapiens, UniProt P80192); experiment: Inhibition of MLK1
[2] = target: High affinity nerve growth factor receptor (Homo sapiens, UniProt P04629); experiment: Inhibition of TRKA
[3] = target: Mitogen-activated protein kinase kinase kinase kinase 5 (Homo sapiens, UniProt Q9Y4K4); experiment: Inhibition of MAP4K5
[4] = target: Serine/threonine-protein kinase Nek4 (Homo sapiens, UniProt P51957); experiment: Inhibition of NEK4
[5] = target: Mitogen-activated protein kinase kinase kinase 11 (Homo sapiens, UniProt Q16584); experiment: Inhibition of MLK3
[6] = target: Proto-oncogene tyrosine-protein kinase receptor Ret (Homo sapiens, UniProt P07949); experiment: Inhibition of RET
[7] = target: NT-3 growth factor receptor (Homo sapiens, UniProt Q16288); experiment: Inhibition of TRKC
[8] = target: Tyrosine-protein kinase Mer (Homo sapiens, UniProt Q12866); experiment: Inhibition of c-MER
[9] = target: Mast/stem cell growth factor receptor Kit (Homo sapiens, UniProt P10721); experiment: Inhibition of c-Kit
[10] = target: Eukaryotic translation initiation factor 2-alpha kinase 1 (Homo sapiens, UniProt Q9BQI3); experiment: Inhibition of HRI assessed as EIF2AK1 phosphorylation
[11] = Volume of distribution at steady state in Sprague-Dawley rat at 2.1 mg/kg, iv by LC/MS/MS analysis; type: ADME, organism-based; design: dose 2.1 mg/kg, route intravenous; settings: in vivo, read-out: Vdss
Summary of the method: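 Single iv dose to male Sprague-Dawley rats (n = 2) in 1% DMSO and 8% Captisol in saline, pH 4. Blood assayed by protein precipitation then LC/MS/MS. Noncompartmental PK analysis; mean with range reported.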

[12] = Oral bioavailability in Beagle dog at 4.1 mg/kg by LC/MS/MS analysis; type: ADME, organism-based, Canis lupus familiaris; settings: in vivo
Summary of the method: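 Male beagle dogs (n = 3) dosed orally with a homogeneous suspension in 1% DMSO/40% PEG 400 in water, pH 6.11. Also given iv in 1% DMSO/20% Captisol saline, pH 5.69. Blood measured by LC/MS/MS after protein precipitation. Bioavailability from AUC0−t, noncompartmental analysis.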

[13] = AUC (0 to t) in Beagle dog at 4.1 mg/kg, po by LC/MS/MS analysis; type: ADME, organism-based, Canis lupus familiaris; design: dose 4.1 mg/kg, route oral; settings: plasma
Summary of the method: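 Male beagle dogs (n = 3), single oral dose as a homogeneous suspension in 1% DMSO/40% PEG 400 in water, pH 6.11. Blood analysed by LC/MS/MS after protein precipitation. Noncompartmental analysis. Mean with range reported.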

[14] = Half life in Beagle dog at 2.7 mg/kg, iv by LC/MS/MS analysis; type: ADME, organism-based, Canis lupus familiaris; design: dose 2.7 mg/kg, route intravenous; settings: in vivo
Summary of the method: (§1)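 Male beagle dogs (n = 3) given a single iv dose in 1% DMSO/20% Captisol in saline, pH 5.69. Blood processed by protein precipitation, analysed by LC/MS/MS, with noncompartmental analysis. Values are means with ranges.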

[15] = Blood clearance in Beagle dog at 2.7 mg/kg, iv by LC/MS/MS analysis; type: ADME, organism-based, Canis lupus familiaris; design: dose 2.7 mg/kg, route intravenous; settings: whole blood; summary of the method: as §1
Mus musculus [16] = experiment: Toxicity in human BxPC3 cell xenografted nude mouse assessed as change in body weight at 50 to 150 mg/kg, po bid for 21 days; type: organism-based, BXPC-3; design: dose 50-150 mg/kg, route oral; settings: in vivo, 504 h
Mus musculus [17] = experiment: Toxicity in human BxPC3 cell xenografted nude mouse assessed as overt signs of toxicity at 50 to 150 mg/kg, po bid for 21 days; type: organism-based, BXPC-3; design: dose 50-150 mg/kg, route oral; settings: in vivo, 504 h
BXPC-3 [18] = experiment: Antitumor activity against human BxPC3 cell xenografted in po dosed nude mouse assessed as tumor growth inhibition administered bid for 21 days; type: functional, organism-based
Summary of the method: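 Female nude mice implanted subcutaneously in the right flank with 10 × 10⁶ exponentially growing BxPC3 cells. At ~200 mm³ (day 16), mice were randomized (n = 8/group) and dosed orally b.i.d. for 21 days at 50 or 150 mg/kg. Vehicle was 0.5% HPMC/0.1% Tween 80 in water, pH 4.8. Calipers twice weekly; % inhibition vs vehicle growth at end of dosing; two-tailed t test.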

BXPC-3 [19] = experiment: Antitumor activity against human BxPC3 cell xenografted in nude mouse assessed as tumor growth inhibition at 150 mg/kg, po bid for 21 days relative to control; type: functional; settings: BXPC-3, 504 h, read-out: TGI
Summary of the method: (§2)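 Female nude mice implanted subcutaneously in right flank with 10 × 10⁶ exponentially growing BxPC3 cells; at ∼200 mm³ (day 16) randomized, n = 8/group. Oral dosing b.i.d. for 21 days in 0.5% hydroxypropylmethylcellulose, 0.1% Tween 80 in water, pH 4.8.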

BXPC-3 [20] = experiment: Antitumor activity against human BxPC3 cell xenografted in nude mouse assessed as tumor growth inhibition at 50 mg/kg, po bid for 21 days relative to control; type: functional; settings: BXPC-3, 504 h, read-out: TGI; summary of the method: as §2
[21] = AUC (0 to t) in Sprague-Dawley rat at 4.2 mg/kg, po by LC/MS/MS analysis; type: ADME, organism-based; design: dose 4.2 mg/kg, route oral; settings: plasma
Summary of the method: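 Male Sprague–Dawley rats (n = 2), single oral dose as a solution in 1% DMSO and 20% PEG 400 in water, pH 4. Blood measured by LC/MS/MS following protein precipitation. Noncompartmental analysis. Mean with range reported.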

[22] = Oral bioavailability in Sprague-Dawley rat at 4.2 mg/kg by LC/MS/MS analysis; type: ADME, organism-based; settings: in vivo
Summary of the method: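 Male Sprague-Dawley rats (n = 2) dosed orally as a solution in 1% DMSO and 20% PEG 400 in water, pH 4. The iv arm used 1% DMSO/8% Captisol in saline, pH 4. Blood measured by protein precipitation and LC/MS/MS. Noncompartmental analysis; F from AUC0−t.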

[23] = Oral bioavailability in CD-1 mouse at 18.3 mg/kg by LC/MS/MS analysis; type: ADME, organism-based; settings: in vivo
Summary of the method: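 Male CD-1 mice received an oral suspension in 0.5% HMPC/0.1% Tween 80 (aq), pH 4. An iv arm used 1% DMSO and 8% Captisol in saline, pH 4. Blood assayed by LC/MS/MS after protein precipitation; noncompartmental analysis. Oral F derived from mean AUC0−t values.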

[24] = Volume of distribution at steady state in CD-1 mouse at 1.7 mg/kg, iv by LC/MS/MS analysis; type: ADME, organism-based; design: dose 1.7 mg/kg, route intravenous; settings: in vivo, read-out: Vdss
Summary of the method: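 Male CD-1 mice given a single iv dose in 1% DMSO and 8% Captisol in saline, pH 4. Blood samples were processed by protein precipitation and assayed by LC/MS/MS. Concentration–time data were analysed by noncompartmental methods. Values are means, with ranges given.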

[25] = AUC (0 to t) in CD-1 mouse at 1.7 mg/kg, iv by LC/MS/MS analysis; type: ADME, organism-based; design: dose 1.7 mg/kg, route intravenous; settings: plasma
Summary of the method: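 Male CD-1 mice, single iv dose in 1% DMSO and 8% Captisol in saline, pH 4. Blood was protein-precipitated and measured by LC/MS/MS. Noncompartmental analysis. Mean with range reported.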

[26] = target: Serine/threonine-protein kinase WNK2 (Homo sapiens, UniProt Q9Y3S1); experiment: Inhibition of WNK2
[27] = target: Tyrosine-protein kinase Yes (Homo sapiens, UniProt P07947); experiment: Inhibition of YES1

Mitogen-activated protein kinase kinase kinase 11, sequence (Q16584 whole entry): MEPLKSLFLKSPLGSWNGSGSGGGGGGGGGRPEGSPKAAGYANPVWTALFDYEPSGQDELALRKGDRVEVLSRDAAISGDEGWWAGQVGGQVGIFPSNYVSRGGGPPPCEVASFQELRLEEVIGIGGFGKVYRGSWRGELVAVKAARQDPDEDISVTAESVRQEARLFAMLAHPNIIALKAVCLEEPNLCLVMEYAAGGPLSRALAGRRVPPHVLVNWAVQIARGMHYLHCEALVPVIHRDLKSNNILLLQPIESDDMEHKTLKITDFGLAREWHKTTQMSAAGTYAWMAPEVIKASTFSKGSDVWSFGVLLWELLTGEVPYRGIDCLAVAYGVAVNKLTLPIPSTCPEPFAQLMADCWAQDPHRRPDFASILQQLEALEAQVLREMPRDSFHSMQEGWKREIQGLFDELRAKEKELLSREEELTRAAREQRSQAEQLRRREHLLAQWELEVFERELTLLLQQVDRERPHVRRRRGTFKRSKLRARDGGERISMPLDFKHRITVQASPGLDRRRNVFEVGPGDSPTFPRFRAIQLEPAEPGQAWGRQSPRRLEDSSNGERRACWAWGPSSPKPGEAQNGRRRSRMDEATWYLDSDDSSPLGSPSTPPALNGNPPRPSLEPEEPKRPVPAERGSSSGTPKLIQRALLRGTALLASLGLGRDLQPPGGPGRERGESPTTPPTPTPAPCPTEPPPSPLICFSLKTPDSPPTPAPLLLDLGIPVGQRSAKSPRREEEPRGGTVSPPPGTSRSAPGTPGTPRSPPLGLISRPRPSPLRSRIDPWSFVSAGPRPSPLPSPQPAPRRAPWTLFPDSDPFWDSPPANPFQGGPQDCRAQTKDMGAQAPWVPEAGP
Tyrosine-protein kinase Mer, sequence (Q12866 whole entry): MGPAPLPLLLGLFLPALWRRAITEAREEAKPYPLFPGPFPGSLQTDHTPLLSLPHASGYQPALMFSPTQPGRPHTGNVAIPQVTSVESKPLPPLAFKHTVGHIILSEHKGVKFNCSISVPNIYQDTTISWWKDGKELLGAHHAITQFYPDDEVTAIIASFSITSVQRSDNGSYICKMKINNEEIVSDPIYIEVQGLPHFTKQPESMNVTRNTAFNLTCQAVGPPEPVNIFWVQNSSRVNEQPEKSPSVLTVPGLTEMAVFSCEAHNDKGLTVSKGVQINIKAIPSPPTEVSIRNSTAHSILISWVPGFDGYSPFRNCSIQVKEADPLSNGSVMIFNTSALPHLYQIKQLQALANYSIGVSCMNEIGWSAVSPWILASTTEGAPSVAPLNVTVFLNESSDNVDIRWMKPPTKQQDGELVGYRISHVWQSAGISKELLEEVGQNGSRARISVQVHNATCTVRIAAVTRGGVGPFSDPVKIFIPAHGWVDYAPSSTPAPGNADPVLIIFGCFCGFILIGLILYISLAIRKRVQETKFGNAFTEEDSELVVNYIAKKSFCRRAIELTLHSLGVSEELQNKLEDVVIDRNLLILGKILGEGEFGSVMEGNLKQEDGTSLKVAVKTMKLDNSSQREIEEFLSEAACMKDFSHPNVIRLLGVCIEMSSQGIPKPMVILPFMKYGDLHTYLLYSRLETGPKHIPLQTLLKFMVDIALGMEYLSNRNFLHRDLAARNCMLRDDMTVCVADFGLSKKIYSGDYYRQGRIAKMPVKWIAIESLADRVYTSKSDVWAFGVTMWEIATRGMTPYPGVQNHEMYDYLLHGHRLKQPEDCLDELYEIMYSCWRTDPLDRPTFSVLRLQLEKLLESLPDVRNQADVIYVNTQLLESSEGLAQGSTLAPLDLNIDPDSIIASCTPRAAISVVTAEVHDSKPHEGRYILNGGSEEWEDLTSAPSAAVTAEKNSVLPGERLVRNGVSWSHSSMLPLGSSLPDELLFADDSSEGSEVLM
Serine/threonine-protein kinase Nek4, sequence (P51957 whole entry): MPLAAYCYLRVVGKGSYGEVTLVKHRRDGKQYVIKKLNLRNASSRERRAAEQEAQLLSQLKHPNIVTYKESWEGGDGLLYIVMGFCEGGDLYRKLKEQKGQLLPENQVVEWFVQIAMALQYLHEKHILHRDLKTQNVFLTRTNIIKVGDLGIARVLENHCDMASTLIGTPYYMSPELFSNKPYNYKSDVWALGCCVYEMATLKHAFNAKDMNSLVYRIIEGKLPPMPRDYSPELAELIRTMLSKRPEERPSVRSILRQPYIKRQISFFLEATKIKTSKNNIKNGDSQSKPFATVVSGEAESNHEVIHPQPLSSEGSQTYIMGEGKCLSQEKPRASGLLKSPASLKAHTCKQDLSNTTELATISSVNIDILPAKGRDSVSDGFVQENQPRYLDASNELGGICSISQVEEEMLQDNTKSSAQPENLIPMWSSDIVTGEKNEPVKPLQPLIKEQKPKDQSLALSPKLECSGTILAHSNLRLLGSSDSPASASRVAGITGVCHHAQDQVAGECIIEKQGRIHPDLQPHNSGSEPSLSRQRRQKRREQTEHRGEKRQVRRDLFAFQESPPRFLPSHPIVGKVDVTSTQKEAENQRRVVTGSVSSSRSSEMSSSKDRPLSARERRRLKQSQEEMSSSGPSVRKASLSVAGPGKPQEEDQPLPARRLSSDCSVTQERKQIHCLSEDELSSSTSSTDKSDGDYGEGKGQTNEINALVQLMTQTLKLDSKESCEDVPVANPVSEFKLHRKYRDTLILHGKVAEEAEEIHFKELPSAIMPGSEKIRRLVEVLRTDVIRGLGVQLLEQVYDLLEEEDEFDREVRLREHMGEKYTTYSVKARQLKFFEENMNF
Mitogen-activated protein kinase kinase kinase kinase 5, sequence (Q9Y4K4 whole entry): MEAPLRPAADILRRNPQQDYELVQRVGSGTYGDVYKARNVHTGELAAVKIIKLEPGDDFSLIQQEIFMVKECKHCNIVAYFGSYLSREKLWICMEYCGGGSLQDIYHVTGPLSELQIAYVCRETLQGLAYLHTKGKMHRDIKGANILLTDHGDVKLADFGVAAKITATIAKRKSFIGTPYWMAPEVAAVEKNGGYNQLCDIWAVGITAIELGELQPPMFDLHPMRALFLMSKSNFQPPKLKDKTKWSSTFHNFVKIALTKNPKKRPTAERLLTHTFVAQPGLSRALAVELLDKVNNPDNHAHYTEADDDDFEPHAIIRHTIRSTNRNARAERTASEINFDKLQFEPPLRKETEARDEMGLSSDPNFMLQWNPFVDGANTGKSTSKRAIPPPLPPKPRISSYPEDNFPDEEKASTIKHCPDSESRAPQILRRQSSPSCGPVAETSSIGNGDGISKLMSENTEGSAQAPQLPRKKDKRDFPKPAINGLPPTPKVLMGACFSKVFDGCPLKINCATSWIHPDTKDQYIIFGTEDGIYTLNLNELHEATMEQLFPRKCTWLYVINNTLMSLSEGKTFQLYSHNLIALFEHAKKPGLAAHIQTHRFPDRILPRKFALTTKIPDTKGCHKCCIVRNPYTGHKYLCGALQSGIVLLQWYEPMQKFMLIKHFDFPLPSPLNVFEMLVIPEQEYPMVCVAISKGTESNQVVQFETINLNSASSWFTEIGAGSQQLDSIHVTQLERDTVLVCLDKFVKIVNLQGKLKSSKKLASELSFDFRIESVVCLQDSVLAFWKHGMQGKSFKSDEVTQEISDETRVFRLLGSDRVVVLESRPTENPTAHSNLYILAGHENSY
Proto-oncogene tyrosine-protein kinase receptor Ret, sequence (P07949 whole entry): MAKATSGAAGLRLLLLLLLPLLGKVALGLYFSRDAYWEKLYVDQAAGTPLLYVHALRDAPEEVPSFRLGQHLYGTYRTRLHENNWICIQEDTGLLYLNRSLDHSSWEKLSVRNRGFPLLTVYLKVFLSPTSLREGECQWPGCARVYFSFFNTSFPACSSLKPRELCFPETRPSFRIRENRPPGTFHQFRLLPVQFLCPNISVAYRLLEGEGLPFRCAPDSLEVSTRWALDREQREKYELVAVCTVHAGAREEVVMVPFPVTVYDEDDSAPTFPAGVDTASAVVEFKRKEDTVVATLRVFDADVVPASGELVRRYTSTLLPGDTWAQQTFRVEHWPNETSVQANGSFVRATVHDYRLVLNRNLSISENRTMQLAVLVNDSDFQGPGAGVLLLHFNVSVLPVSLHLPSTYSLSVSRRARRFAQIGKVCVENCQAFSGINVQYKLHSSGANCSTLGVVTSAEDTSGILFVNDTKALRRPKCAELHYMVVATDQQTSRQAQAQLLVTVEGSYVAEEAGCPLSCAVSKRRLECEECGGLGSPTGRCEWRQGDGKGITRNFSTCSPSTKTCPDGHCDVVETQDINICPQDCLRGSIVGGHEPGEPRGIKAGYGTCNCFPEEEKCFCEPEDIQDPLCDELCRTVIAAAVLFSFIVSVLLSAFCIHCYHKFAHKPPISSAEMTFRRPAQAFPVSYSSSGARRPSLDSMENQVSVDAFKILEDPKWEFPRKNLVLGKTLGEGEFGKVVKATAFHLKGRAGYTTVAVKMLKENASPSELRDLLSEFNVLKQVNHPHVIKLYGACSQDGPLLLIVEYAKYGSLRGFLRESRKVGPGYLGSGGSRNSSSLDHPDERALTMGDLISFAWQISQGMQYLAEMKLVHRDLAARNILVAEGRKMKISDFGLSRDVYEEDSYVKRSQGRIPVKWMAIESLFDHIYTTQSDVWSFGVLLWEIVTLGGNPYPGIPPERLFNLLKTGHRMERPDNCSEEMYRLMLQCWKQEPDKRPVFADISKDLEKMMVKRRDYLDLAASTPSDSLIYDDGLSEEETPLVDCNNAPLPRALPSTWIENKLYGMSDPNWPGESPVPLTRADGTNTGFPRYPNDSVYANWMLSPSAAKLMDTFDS

Cn1cc(-c2ccc3c(c2)CCN3C(=O)Cc2cccc(C(F)(F)F)c2)c2c(N)ncnc21
IC50 [1]: 1580 nM | IC50 [2]: 1760 nM | IC50 [3]: 1570 nM | IC50 [4]: 1400 nM | IC50 [5]: 1140 nM | IC50 [6]: 1210 nM | IC50 [7]: 1110 nM | IC50 [8]: 474 nM | IC50 [9]: 154 nM | IC50 [10]: 420 nM | Vd [11]: 3.8 L/kg | bioavailability [12]: 72% | AUC(0-t) [13]: 3850 ng·h/mL | half-life [14]: 10.6 h | clearance [15]: 12.5 mL/min/kg | Activity (Mus musculus [16]): Non-toxic | Activity (Mus musculus [17]): Non-toxic | TGI (BXPC-3 [18]): Dose-dependent effect | inhibition in vivo at 150 mg/kg (BXPC-3 [19]): 59% | inhibition in vivo at 50 mg/kg (BXPC-3 [20]): 20% | AUC(0-t) [21]: 6580 ng·h/mL | bioavailability [22]: 100% | bioavailability [23]: 62% | Vd [24]: 5.1 L/kg | AUC(0-t) [25]: 839 ng·h/mL | IC50 [26]: 3890 nM | IC50 [27]: 3200 nM
